Ends that are not written are not given here.
Test system: mice with DSS-induced acute colitis
Experiment: Treatment of DSS-induced acute colitis in mice
Type: in vivo, C57BL/6 J mice
Conditions: oral, daily, 7 days; Ac2-26 95.2 μg/kg; ATTN 35 mg/kg
Method in brief: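 Acute colitis induced in C57BL/6 J mice by 3% (w/v) DSS in drinking water for 7 days. Colitis mice were randomized into 4 groups and dosed daily by oral gavage with one of: saline, free peptide, peptide-free carrier nanoparticles (35 mg/kg), or peptide-loaded nanoparticles (35 mg/kg). Peptide dose was 95.2 μg/kg in every peptide-containing formulation.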

Ac2-26: pro-resolving peptide Ac2-26, synthesized by ChinaPeptides Co., Ltd. (Ac-AMVSEFLKQAWFIENEEQEYVQTVK; UniProt P04083 2-26, looked up, fragment)
depletion of goblet cells (PAS staining): no beneficial effects
